Source: ChEMBL document CHEMBL4351018, “Novel phenanthridin-6(5H)-one derivatives as potent and selective BET bromodomain inhibitors: Rational design, synthesis and biological evaluation” (Eur J Med Chem, 2019)

How the values were obtained:
[1] = molecular target: Bromodomain-containing protein 2 (Homo sapiens) (UniProt P25440); test: Binding affinity to BRD2 bromodomain 2 (unknown origin) at 20 uM by Alpha screen assay relative to control
[2] = molecular target: Bromodomain-containing protein 4 (Homo sapiens, UniProt O60885); test: Binding affinity to recombinant human His-tagged BRD4 bromodomain 1 expressed in […] insect cells using biotinylated H4(1 to 21)K5/8/12/16Ac peptide as substrate at 20 uM preincubated for 30 mins followed by substrate addition and measured after 30 mins by Alpha screen assay relative to control
[3] = molecular target: Bromodomain testis-specific protein (Homo sapiens) (UniProt Q58F21); test: Binding affinity to BRDT bromodomain 1 (unknown origin) at 20 uM by Alpha screen assay relative to control
[4] = molecular target: T1, Bromodomain-containing protein 9 (Homo sapiens) (UniProt Q9H8M2); test: Binding affinity to BRD9 (unknown origin) at 20 uM by Alpha screen assay relative to control
T1 sequence (whole entry): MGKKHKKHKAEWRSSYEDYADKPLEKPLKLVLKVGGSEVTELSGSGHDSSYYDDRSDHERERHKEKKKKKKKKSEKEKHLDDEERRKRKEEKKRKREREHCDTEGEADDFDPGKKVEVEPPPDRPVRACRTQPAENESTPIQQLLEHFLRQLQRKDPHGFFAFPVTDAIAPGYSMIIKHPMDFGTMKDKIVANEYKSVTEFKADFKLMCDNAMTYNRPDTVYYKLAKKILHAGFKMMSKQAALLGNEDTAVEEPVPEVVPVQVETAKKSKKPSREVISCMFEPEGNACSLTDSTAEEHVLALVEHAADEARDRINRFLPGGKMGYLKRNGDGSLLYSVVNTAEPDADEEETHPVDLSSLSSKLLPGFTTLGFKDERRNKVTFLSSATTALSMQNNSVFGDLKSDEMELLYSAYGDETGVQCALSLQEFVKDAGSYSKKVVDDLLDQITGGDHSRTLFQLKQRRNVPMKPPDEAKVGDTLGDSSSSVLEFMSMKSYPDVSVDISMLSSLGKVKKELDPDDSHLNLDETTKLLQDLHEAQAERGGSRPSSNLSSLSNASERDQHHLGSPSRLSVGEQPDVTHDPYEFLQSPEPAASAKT

Peregrin (Homo sapiens) = molecular target: T2, Peregrin (Homo sapiens) (UniProt P55201); test: Binding affinity to BRPF1B (unknown origin) at 20 uM by Alpha screen assay relative to control
T2 sequence (whole entry): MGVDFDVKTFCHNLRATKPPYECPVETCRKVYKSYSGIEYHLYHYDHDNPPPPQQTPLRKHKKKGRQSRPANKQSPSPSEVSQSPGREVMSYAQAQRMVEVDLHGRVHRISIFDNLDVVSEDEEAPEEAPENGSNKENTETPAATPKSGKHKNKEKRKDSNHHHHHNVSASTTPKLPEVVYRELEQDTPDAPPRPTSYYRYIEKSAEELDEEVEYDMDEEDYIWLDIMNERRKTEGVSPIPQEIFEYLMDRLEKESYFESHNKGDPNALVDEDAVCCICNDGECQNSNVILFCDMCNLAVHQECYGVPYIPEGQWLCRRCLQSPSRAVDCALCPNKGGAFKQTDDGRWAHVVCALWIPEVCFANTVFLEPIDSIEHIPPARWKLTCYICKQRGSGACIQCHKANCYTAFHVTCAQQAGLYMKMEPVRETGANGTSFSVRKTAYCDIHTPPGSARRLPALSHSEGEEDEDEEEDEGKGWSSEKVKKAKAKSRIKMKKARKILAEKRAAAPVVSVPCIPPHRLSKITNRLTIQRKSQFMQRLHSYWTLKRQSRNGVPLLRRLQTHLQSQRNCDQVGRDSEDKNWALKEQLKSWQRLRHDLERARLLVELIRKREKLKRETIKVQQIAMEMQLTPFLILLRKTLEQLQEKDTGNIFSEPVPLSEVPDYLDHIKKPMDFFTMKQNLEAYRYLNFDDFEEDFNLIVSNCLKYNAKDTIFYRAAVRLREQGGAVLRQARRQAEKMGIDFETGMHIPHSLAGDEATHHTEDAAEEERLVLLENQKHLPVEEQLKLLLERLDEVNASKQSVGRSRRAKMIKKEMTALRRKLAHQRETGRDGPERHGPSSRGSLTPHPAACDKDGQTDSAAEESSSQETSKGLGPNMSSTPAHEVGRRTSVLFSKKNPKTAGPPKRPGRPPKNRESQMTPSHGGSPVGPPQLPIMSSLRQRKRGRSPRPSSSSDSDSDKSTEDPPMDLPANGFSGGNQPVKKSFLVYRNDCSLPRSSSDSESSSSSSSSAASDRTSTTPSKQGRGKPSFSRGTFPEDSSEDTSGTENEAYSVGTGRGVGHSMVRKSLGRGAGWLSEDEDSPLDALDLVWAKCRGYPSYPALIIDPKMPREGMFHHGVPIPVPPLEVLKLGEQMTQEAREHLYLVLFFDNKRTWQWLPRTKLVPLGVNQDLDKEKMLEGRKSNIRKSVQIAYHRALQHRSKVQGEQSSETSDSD

A549 [5] = test: Antiproliferative activity against human A549 cells incubated for 48 hrs by MTT assay; format: functional, cell-based; conditions: A549, 48 h
Outline: (§1)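 Cells kept in DMEM or RPMI 1640 with 10% FBS at 37 °C, 5% CO2. MTT added for 4 h at 37 °C, formazan dissolved in DMSO, OD read at 570 nm. Survival % taken relative to blank and control wells. Triplicate runs; IC50 from curve fit.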

PANC-1 = test: Antiproliferative activity against human PANC1 cells incubated for 48 hrs by MTT assay; format: functional, cell-based; conditions: PANC-1, 48 h; outline: as §1
A549 [6] = test: Induction of apoptosis in human A549 cells assessed as necrotic cells at 1.0 uM incubated for 48 hrs by annexin V-FITC/PI double staining based flow cytometric analysis (reference value: 0%); format: functional
A549 [7] = test: Induction of apoptosis in human A549 cells assessed as late apoptotic cells at 3.0 uM incubated for 48 hrs by annexin V-FITC/PI double staining based flow cytometric analysis (reference value: 0.039%); format: functional
A549 [8] = test: Induction of apoptosis in human A549 cells assessed as necrotic cells at 3.0 uM incubated for 48 hrs by annexin V-FITC/PI double staining based flow cytometric analysis (reference value: 0%); format: functional
A549 [9] = test: Induction of apoptosis in human A549 cells assessed as viable cells at 5.0 uM incubated for 48 hrs by annexin V-FITC/PI double staining based flow cytometric analysis (reference value: 98.2%); format: functional; conditions: A549, 48 h, read-out: Activity
A549 [10] = test: Induction of apoptosis in human A549 cells incubated for 48 hrs by annexin V-FITC/PI double staining based flow cytometric analysis; format: functional, cell-based
[11] = AUC (0 to infinity) in Sprague-Dawley rat at 10 mg/kg, po measured for 0.083 to 24 hrs by LC-MS/MS analysis; format: ADME, organism-based; parameters: dose 10 mg/kg, route oral, time infinity; conditions: in vivo
[12] = Volume of distribution at steady state in Sprague-Dawley rat at 2.5 mg/kg, iv measured for 0.083 to 24 hrs by LC-MS/MS analysis; format: ADME, organism-based; conditions: in vivo, read-out: Vdss

Sequence of Bromodomain-containing protein 2 (Homo sapiens) (P25440 whole entry, looked up): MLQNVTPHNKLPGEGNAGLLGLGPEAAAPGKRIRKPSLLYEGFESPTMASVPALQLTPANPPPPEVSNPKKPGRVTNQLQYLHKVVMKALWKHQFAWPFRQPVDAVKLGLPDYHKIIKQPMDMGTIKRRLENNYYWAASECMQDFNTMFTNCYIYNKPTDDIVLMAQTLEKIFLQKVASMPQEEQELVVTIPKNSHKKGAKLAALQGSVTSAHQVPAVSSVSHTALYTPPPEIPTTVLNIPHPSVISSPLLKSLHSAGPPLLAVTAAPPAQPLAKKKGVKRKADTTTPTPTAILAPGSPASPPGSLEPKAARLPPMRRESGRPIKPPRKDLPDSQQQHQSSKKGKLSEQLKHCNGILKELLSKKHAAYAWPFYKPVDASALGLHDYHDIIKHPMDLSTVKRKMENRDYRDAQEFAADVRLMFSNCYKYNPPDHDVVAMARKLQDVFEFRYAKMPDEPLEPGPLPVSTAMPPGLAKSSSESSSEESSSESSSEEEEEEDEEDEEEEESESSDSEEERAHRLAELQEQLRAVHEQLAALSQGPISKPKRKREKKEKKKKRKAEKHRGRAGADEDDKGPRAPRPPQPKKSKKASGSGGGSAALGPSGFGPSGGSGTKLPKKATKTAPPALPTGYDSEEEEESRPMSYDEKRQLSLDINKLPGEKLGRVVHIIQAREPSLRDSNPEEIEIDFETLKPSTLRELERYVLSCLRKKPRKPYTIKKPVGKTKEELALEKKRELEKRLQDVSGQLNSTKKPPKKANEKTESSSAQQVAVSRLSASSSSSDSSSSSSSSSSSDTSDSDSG

COc1ccc(Cl)cc1S(=O)(=O)Nc1ccc2[nH]c(=O)c3ccccc3c2c1
Activity [1]: > 70%
Activity [2]: > 70%
Activity [3]: > 70%
Activity [4]: > 30%
Activity (Peregrin (Homo sapiens)): > 30%
IC50 (A549 [5]): 0.75 µM
IC50 (PANC-1): 6.7 µM
Activity (A549 [6]): 0.044%
Activity (A549 [7]): 7.11%
Activity (A549 [8]): 0%
viability at 5 µM (A549 [9]): 19.7%
Activity (A549 [10]): Dose-dependent effect
AUC(0-inf) [11]: 670 ng·h/mL
Vd [12]: 76.7 L/kg
